From ChEMBL document CHEMBL5107935, “Modulating β-arrestin 2 recruitment at the δ- and μ-opioid receptors using peptidomimetic ligands” (RSC Med Chem, 2021) come the findings set out here.

Broadly, the IC50 is the point on the concentration scale where inhibition reaches its midpoint. What is called Emax is the maximal effect, on the per cent scale that the assay sets. A word on the Ki: it is the equilibrium dissociation constant of an inhibitor or competing ligand from its target. A low value points to tighter binding. As a reminder, the EC50 is the concentration needed to bring the measured effect to its halfway point.

Molecules are shown by their SMILES.

The target of experiment [1] is Delta-type opioid receptor (Mus musculus, UniProt P32300). Kind of experiment: Agonist activity at FLAG-tagged mouse delta opioid receptor expressed in human HEK293 cells assessed as inhibition of forskolin stimulated cAMP production preincubated for 20 mins followed by forskolin stimulation and measured after 15 mins by GloSensor assay. Type of experiment: functional, cell-based. The gist of the method:
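HEK293 cells transiently transfected 1:3 with FLAG-mouse δOR or HA-mouse μOR plus pGloSensor22F-cAMP; used two days later at 20,000 cells/well. GloSensor reagent (2% final) applied 90 min at room temperature, then drug 20 min, then forskolin (30 μM final) 15 min, all at room temperature. Luminescence read; triplicates; pIC50 from nonlinear regression.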

The target in experiment [2] is T1, Delta-type opioid receptor (Homo sapiens, UniProt P41143). Kind of experiment: Agonist activity at human delta opioid receptor expressed in CHO cells co-expressing beta-arrestin2 assessed as beta-arrestin2 recruitment by measuring maximum efficacy measured after 90 mins by PathHunter assay. Type of experiment: functional, cell-based. Conditions: filed as agonist. The gist of the method: (§1)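 PathHunter CHO cells expressing human δOR and β-arrestin 2 were plated at 2,500 cells/well one day before use. Drug was applied for 90 min at 37 °C/5% CO2, followed by PathHunter assay buffer for 60 min at room temperature. Luminescence was read. Points were run in duplicate, and pEC50 was obtained by nonlinear regression; values are means ± SEM.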
On the technique in general: Recruitment of arrestin is a read-out of receptor activation apart from second messengers.

The target of experiment [3] is Mu-type opioid receptor (Mus musculus, UniProt P42866). Kind of experiment: Agonist activity at FLAG-tagged mouse mu opioid receptor expressed in human HEK293 cells assessed as inhibition of forskolin stimulated cAMP production preincubated for 20 mins followed by forskolin stimulation and measured after 15 mins by GloSensor assay. Type of experiment: functional, cell-based.

The species entered for a further experiment is Homo sapiens. Kind of experiment: Selectivity ratio, ratio of Ki for displacement of [3H]DAMGO from human mu opioid receptor expressed in CHO cell membrane to Ki for displacement of [3H]DPDPE from human delta opioid receptor expressed in CHO cell membrane. It counts as cell membranes. In general terms: In a radioligand displacement assay an active substance lowers the binding of a labelled ligand.

Experiment [4] addresses T1, Delta-type opioid receptor. Kind of experiment: Displacement of [3H]DPDPE from human delta opioid receptor expressed in CHO cell membrane measured after 90 mins by liquid scintillation counting method. Type of experiment: cell membranes. The gist of the method: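 Membranes (7 μg protein) were added and incubated 90 min at room temperature in 50 mM Tris HCl, 10 mM MgCl2, 1 mM EDTA, pH 7.4. Samples were filtered on GF-B, washed 4× with ice-cold 50 mM Tris HCl, and counted by scintillation. Points were run in duplicate.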

Experiment [5] concerns the target T2, Mu-type opioid receptor (Homo sapiens, UniProt P35372). Kind of experiment: Displacement of [3H]DAMGO from human mu opioid receptor expressed in CHO cell membrane incubated for 90 mins by liquid scintillation counting method. Type of experiment: cell membranes.
In experiment [6] the target is T2, Mu-type opioid receptor. Kind of experiment: Agonist activity at human mu opioid receptor expressed in CHO cells co-expressing beta-arrestin2 assessed as beta-arrestin2 recruitment measured after 90 mins by PathHunter assay. Type of experiment: functional, cell-based.
Experiment [7] deals with T1, Delta-type opioid receptor. Kind of experiment: Agonist activity at human delta opioid receptor expressed in CHO cells co-expressing beta-arrestin2 assessed as beta-arrestin2 recruitment measured after 90 mins by PathHunter assay. Type of experiment: functional, cell-based. Put shortly: as §1

Sequence of Mu-type opioid receptor (Mus musculus, UniProt P42866) (P42866 whole entry): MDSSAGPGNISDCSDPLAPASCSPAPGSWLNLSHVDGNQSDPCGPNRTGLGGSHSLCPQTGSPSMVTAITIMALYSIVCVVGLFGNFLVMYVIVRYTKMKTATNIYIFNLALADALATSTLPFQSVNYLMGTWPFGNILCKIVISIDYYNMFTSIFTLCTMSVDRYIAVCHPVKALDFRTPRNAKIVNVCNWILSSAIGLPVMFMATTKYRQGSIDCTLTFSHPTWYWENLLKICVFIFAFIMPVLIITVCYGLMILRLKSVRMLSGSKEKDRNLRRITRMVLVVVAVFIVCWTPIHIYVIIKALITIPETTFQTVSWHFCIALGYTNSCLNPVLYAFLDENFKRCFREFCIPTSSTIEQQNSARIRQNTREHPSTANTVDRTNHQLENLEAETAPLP
T1 sequence (P41143 whole entry): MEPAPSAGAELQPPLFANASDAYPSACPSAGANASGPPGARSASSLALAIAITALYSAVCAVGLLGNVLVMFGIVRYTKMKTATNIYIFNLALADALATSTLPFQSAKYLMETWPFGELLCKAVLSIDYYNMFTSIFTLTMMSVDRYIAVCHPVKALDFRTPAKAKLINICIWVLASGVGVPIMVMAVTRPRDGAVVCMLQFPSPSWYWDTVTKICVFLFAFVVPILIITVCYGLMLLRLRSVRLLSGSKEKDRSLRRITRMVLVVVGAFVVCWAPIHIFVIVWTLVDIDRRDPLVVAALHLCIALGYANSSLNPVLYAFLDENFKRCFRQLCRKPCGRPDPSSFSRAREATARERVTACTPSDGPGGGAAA
Sequence of Delta-type opioid receptor (Mus musculus, UniProt P32300) (P32300 whole entry): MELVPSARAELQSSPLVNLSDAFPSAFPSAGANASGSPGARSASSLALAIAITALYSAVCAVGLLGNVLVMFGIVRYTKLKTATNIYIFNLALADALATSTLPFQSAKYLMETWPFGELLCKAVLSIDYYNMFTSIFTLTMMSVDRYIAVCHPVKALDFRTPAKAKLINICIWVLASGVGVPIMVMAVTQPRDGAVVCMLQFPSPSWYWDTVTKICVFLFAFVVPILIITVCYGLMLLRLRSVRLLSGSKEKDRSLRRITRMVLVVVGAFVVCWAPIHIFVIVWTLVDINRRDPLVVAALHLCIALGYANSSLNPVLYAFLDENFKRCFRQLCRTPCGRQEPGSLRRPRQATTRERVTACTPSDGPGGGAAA
T2 sequence (P35372 whole entry): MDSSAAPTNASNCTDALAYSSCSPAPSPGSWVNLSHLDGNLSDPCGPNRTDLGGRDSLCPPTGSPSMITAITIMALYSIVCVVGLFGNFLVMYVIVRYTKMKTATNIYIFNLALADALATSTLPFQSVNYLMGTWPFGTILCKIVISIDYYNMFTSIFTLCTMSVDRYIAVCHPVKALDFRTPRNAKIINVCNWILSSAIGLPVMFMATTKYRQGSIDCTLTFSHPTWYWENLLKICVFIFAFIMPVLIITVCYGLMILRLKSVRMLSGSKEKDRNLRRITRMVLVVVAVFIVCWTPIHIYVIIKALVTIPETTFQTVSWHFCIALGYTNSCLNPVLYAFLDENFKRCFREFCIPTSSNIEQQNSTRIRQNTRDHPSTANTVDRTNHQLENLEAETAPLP

For the compound `CC(C)C[C@H](NC(=O)[C@H](Cc1ccccc1)NC(=O)CNC(=O)C/C=C(\F)[C@@H](N)Cc1ccc(O)cc1)C(=O)O`, the half-inhibitory concentration (IC50) was found to be 33.7 nM in experiment [1] and 363 nM on Mu-type opioid receptor [3]. Further, the Emax in experiment [2] was 102%.
On to `CNC(=O)[C@H](CC(C)C)NC(=O)[C@H](Cc1ccccc1)NC(=O)CNC(=O)C/C=C(\F)[C@@H](N)Cc1ccc(O)cc1`, for which the Ratio Ki in the experiment listed under Homo sapiens is 0.2. For the same compound, the IC50 in experiment [1] worked out at 50.2 nM; at Mu-type opioid receptor [3], 42.7 nM. The Ki in experiment [4] was found to be 55.9 nM; at Mu-type opioid receptor [5] it was 9.92 nM. The EC50 at Mu-type opioid receptor [6] is 7210 nM; in experiment [7] it was 667 nM. Further, the Emax in experiment [2] came out at 90%.
With `CCNC(=O)[C@H](CC(C)C)NC(=O)[C@H](Cc1ccccc1)NC(=O)CNC(=O)C/C=C(\F)[C@@H](N)Cc1ccc(O)cc1`, in the experiment listed under Homo sapiens, the Ratio Ki was 0.4. The IC50 in experiment [1] amounted to 66.2 nM; on Mu-type opioid receptor [3], 178 nM. Also, the Ki came out at 54.7 nM in experiment [4] and 20 nM on Mu-type opioid receptor [5]. Further, the EC50 worked out at 2260 nM at Mu-type opioid receptor [6] and 695 nM in experiment [7]. In addition, in experiment [2], the Emax stood at 70%.
Regarding `CC(C)C[C@H](NC(=O)[C@H](Cc1ccccc1)NC(=O)CNC(=O)C/C=C(\F)[C@@H](N)Cc1ccc(O)cc1)C(=O)NC1CC1`, the Ratio Ki in the experiment listed under Homo sapiens was determined as 0.3. Also, the results for the IC50 (in experiment [1]; at Mu-type opioid receptor [3]) were 152 nM and 126 nM, respectively. In addition, the Ki in experiment [4] is 104 nM; on Mu-type opioid receptor [5], 26.1 nM. The EC50 at Mu-type opioid receptor [6] came out at 4260 nM; in experiment [7], 693 nM. For the same compound, the Emax in experiment [2] is 69%.
Regarding `CC(C)C[C@H](NC(=O)[C@H](Cc1ccccc1)NC(=O)CNC(=O)C/C=C(\F)[C@@H](N)Cc1ccc(O)cc1)C(N)=O`, the Ratio Ki in the experiment listed under Homo sapiens worked out at 0.1. The results for the IC50 (in experiment [1]; at Mu-type opioid receptor [3]) were 46.6 nM and 186 nM, respectively. Further, the Ki in experiment [4] turned out to be 94.4 nM; at Mu-type opioid receptor [5] it was 7.07 nM. Also, the EC50 came out at 2640 nM at Mu-type opioid receptor [6] and 959 nM in experiment [7]. Besides, the Emax in experiment [2] stood at 84%.
With `CC(C)C[C@H](NC(=O)[C@H](Cc1ccccc1)NC(=O)CNC(=O)C/C=C(\F)[C@@H](N)Cc1ccc(O)cc1)C(=O)N(C)C`, in the experiment listed under Homo sapiens, the Ratio Ki was determined as 0.3. For the same compound, the figures for the IC50 (in experiment [1]; on Mu-type opioid receptor [3]) were 425 nM and 1000 nM, respectively. For the same compound, the Ki in experiment [4] came out at 255 nM; at Mu-type opioid receptor [5], 85.4 nM. Also, the EC50 worked out at 17600 nM on Mu-type opioid receptor [6] and 3820 nM in experiment [7]. Further, the Emax in experiment [2] is 63%.
